Key:
[1] = Cellular uptake in human NHBE at 3 to 20 uM after 3 hrs by LC-MS/MS analysis relative to azithromycin; format: ADME
Method in brief: (§1)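 Cells (primary human BSMC, MDM, NHBE, PMN, T-lymphocytes, NHLF, or NCI-H292 lung carcinoma line) incubated 3 h with 3-20 μM macrolide; extracellular drug removed (PMNs washed through silicone oil, NCI-H292 washed with ice-cold PBS). Intracellular drug quantified by LC-MS/MS; accumulation expressed as % of azithromycin accumulation measured in the same experiment. Azithromycin reference run at 10 μM, normalized to total protein.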

[2] = Cellular uptake in human NHBE assessed as compound retention at 3 to 20 uM incubated for 3 hrs followed by drug washout measured after 3 hrs by LC-MS/MS analysis relative to initial drug accumulation; format: ADME
Method in brief: (§2)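 Cells loaded 3 h with 3-20 μM macrolide, then incubated 3 h in drug-free medium. Intracellular drug measured by LC-MS/MS before and after washout. Retention given as percentage of initially accumulated compound remaining in cells after washout.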

[3] = Cellular uptake in human PMNC at 3 to 20 uM after 3 hrs by LC-MS/MS analysis relative to azithromycin; format: ADME; method in brief: as §1
[4] = Cellular uptake in human MDM at 3 to 20 uM after 3 hrs by LC-MS/MS analysis relative to azithromycin; format: ADME; method in brief: as §1
[5] = Cellular uptake in human MDM assessed as compound retention at 3 to 20 uM incubated for 3 hrs followed by drug washout measured after 3 hrs by LC-MS/MS analysis relative to initial drug accumulation; format: ADME; method in brief: as §2
NCI-H292 [6] = assay: Cellular uptake in human NCI-H292 cells assessed as compound retention at 3 to 20 uM incubated for 3 hrs followed by drug washout measured after 3 hrs by LC-MS/MS analysis relative to initial drug accumulation; format: ADME, cell-based; conditions: nci-h292, 3 h; method in brief: as §2
[7] = Cellular uptake in human T lymphocytes assessed as compound retention at 3 to 20 uM incubated for 3 hrs followed by drug washout measured after 3 hrs by LC-MS/MS analysis relative to initial drug accumulation; format: ADME, cell-based; conditions: t-cell; method in brief: as §2
[8] = Cellular uptake in human T lymphocytes at 3 to 20 uM after 3 hrs by LC-MS/MS analysis relative to azithromycin; format: ADME, cell-based; conditions: t-cell; method in brief: as §1
[9] = Cellular uptake in normal human lung fibroblast at 3 to 20 uM after 3 hrs by LC-MS/MS analysis relative to azithromycin; format: ADME; method in brief: as §1
[10] = Cellular uptake in normal human lung fibroblasts assessed as compound retention at 3 to 20 uM incubated for 3 hrs followed by drug washout measured after 3 hrs by LC-MS/MS analysis relative to initial drug accumulation; format: ADME; method in brief: as §2
[11] = Cellular uptake in human BSMC at 3 to 20 uM after 3 hrs by LC-MS/MS analysis relative to azithromycin; format: ADME; method in brief: as §1
NCI-H292 [12] = assay: Cellular uptake in human […] cells at 3 to 20 uM after 3 hrs by LC-MS/MS analysis relative to azithromycin; format: ADME, cell-based; conditions: nci-h292, 3 h; method in brief: as §1
[13] = Cellular uptake in human PMNC assessed as compound retention at 3 to 20 uM incubated for 3 hrs followed by drug washout measured after 3 hrs by LC-MS/MS analysis relative to initial drug accumulation; format: ADME; method in brief: as §2
[14] = Cellular uptake in human BSMC assessed as compound retention at 3 to 20 uM incubated for 3 hrs followed by drug washout measured after 3 hrs by LC-MS/MS analysis relative to initial drug accumulation; format: ADME; method in brief: as §2

Drug uptake [1]	Drug uptake [2]	Drug uptake [3]	Drug uptake [4]	Drug uptake [5]	Drug uptake (NCI-H292 [6])	Drug uptake [7]	Drug uptake [8]	Drug uptake [9]	Drug uptake [10]	Drug uptake [11]	Drug uptake (NCI-H292 [12])	Drug uptake [13]	Drug uptake [14]	SMILES
52%	74%	42%	79%	81%	77%	46%	52%	52%	70%	75%	56%	68%	63%	CC[C@H]1OC(=O)[C@H](C)[C@@H](O)[C@H](C)[C@@H](O[C@@H]2O[C@H](C)C[C@H](N(C)C)[C@H]2O)[C@](C)(O)C[C@@H](C)CN(C)[C@H](C)[C@@H](O)[C@]1(C)O [DESCLADINOSYL AZITHROMYCIN]
25%	0%	36%	66%	4%	1%	2%	16%	127%	1%	36%	35%	2%	1%	CC[C@H]1OC(=O)[C@H](C)[C@@H](O[C@H]2C[C@@](C)(OC)[C@@H](O)[C@H](C)O2)[C@H](C)[C@@H](O[C@@H]2O[C@H](C)C[C@H](N(C)C)[C@H]2O)[C@](C)(OC)C[C@@H](C)C(=O)[C@H](C)[C@@H](O)[C@]1(C)O [CLARITHROMYCIN]
8%	0%	17%	28%	3%	0%	1%	5%	54%	0%	9%	13%	0%	0%	CC[C@H]1OC(=O)[C@H](C)[C@@H](O)[C@H](C)[C@@H](O)[C@](C)(O)C[C@@H](C)CN(C)[C@H](C)[C@@H](O)[C@]1(C)O [AZITHROMYCIN AGLYCONE]
135%	71%	146%	120%	83%	69%	30%	127%	122%	84%	111%	207%	77%	57%	CCCCCCCC(=O)NCCCN1C[C@H](C)C[C@@](C)(O)[C@H](O[C@@H]2O[C@H](C)C[C@H](N(C)C)[C@H]2O)[C@@H](C)[C@H](O[C@H]2C[C@@](C)(OC)[C@@H](O)[C@H](C)O2)[C@@H](C)C(=O)O[C@H](CC)[C@@](C)(O)[C@H](O)[C@H]1C
101%	33%	118%	148%	56%	48%	6%	41%	256%	63%	83%	121%	74%	27%	CC[C@H]1OC(=O)[C@H](C)[C@@H](O[C@H]2C[C@@](C)(OC)[C@@H](OC(=O)CN(CC)CC)[C@H](C)O2)[C@H](C)[C@@H](O[C@@H]2O[C@H](C)C[C@H](N(C)C)[C@H]2O)[C@](C)(OC)C[C@@H](C)C(=O)N[C@H](C)[C@@H](O)[C@]1(C)O
11%	16%	13%	11%	8%	23%	2%	5%	9%	35%	5%	10%	37%	0%	CC[C@H]1OC(=O)[C@H](C)[C@@H](O[C@H]2C[C@@](C)(OC)[C@@H](O)[C@H](C)O2)[C@H](C)[C@@H](O[C@@H]2O[C@H](C)C[C@H](N(C)C)[C@H]2O)[C@](C)(OC)C[C@@H](C)C(=O)N[C@H](C)[C@@H](O)[C@]1(C)O
100%	63%	100%	100%	93%	77%	38%	100%	100%	80%	100%	100%	79%	54%	CC[C@H]1OC(=O)[C@H](C)[C@@H](O[C@H]2C[C@@](C)(OC)[C@@H](O)[C@H](C)O2)[C@H](C)[C@@H](O[C@@H]2O[C@H](C)C[C@H](N(C)C)[C@H]2O)[C@](C)(O)C[C@@H](C)CN(C)[C@H](C)[C@@H](O)[C@]1(C)O [AZITHROMYCIN]
422%	57%	663%	1235%	100%	51%	19%	460%	1699%	78%	598%	457%	85%	47%	CCCCCCCC(=O)NCCCN(C)[C@H]1C[C@@H](C)O[C@@H](O[C@@H]2[C@@H](C)[C@H](O[C@H]3C[C@@](C)(OC)[C@@H](O)[C@H](C)O3)[C@@H](C)C(=O)O[C@H](CC)[C@@](C)(O)[C@H](O)[C@@H](C)N(C)C[C@H](C)C[C@@]2(C)O)[C@@H]1O

— ChEMBL document CHEMBL2177068, “Modeling cellular pharmacokinetics of 14- and 15-membered macrolides with physicochemical properties” (J Med Chem, 2011)
